Results reported in ChEMBL document CHEMBL1811872, “Tryptophan 2,3-dioxygenase (TDO) inhibitors. 3-(2-(pyridyl)ethenyl)indoles as potential anticancer immunomodulators” (J Med Chem, 2011).

What was measured:
[1] = Chemical stability of the compound in phosphate buffered saline assessed as compound remaining at pH 7.4 after 1.5 hrs; type: physicochemical; settings: read-out: Stability
Summary of the method: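 Compound was incubated in phosphate-buffered saline, pH 7.4, for 1.5 h; read-out was the percentage of compound recovered.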

[2] = Cytotoxicity against mouse P815B cells […] by MTT assay; type: functional; settings: read-out: LD50 (the source's name)
[3] = test system: Mus musculus; assay: Toxicity in mouse P815B cells expressing TDO xenografted immunized mouse at 160 mg/kg/day, po administered with water; type: organism-based; design: route oral; settings: in vivo
[4] = Plasma concentration in DBA/2 mouse at 160 mg/kg/day, po administered for 7 days with water; type: ADME, organism-based; design: route oral
Summary of the method: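 DBA/2 mice received the compound dissolved in drinking water (1 mg/mL) ad libitum. Mean water intake was 4.0 mL/mouse/day, giving about 160 mg/kg/day. Plasma levels of compound, L-Trp and kynurenine were measured at days 0, 1, 2 and 7.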

[5] = Solubility of the compound in phosphate buffered saline at pH 7.4; type: physicochemical
Summary of the method: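 Solubility was measured experimentally in phosphate buffer (PBS), pH 7.4, at room temperature.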

[6] = biological target: T1, MAO-B (amine oxidase [flavin-containing] B) (Homo sapiens, UniProt P27338); assay: Inhibition of MAO-B at 10 uM relative to control
T1 sequence (P27338 whole entry): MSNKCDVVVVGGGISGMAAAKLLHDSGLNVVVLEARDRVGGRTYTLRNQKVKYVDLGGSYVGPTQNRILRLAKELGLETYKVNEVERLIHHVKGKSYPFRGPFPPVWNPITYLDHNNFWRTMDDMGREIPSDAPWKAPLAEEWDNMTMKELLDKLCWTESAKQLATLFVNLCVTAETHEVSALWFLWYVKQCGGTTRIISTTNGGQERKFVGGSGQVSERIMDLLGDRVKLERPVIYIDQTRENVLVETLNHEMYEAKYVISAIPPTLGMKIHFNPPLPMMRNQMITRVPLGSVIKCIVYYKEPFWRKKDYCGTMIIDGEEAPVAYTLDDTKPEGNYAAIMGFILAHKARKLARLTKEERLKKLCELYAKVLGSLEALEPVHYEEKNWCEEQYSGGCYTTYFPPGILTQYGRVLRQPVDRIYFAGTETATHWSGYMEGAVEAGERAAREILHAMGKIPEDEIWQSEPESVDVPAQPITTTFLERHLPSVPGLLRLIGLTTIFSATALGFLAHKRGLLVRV

[7] = biological target: T2, MAO-A (amine oxidase [flavin-containing] A) (Homo sapiens, UniProt P21397); assay: Inhibition of MAO-A at 10 uM relative to control
T2 sequence (P21397 whole entry): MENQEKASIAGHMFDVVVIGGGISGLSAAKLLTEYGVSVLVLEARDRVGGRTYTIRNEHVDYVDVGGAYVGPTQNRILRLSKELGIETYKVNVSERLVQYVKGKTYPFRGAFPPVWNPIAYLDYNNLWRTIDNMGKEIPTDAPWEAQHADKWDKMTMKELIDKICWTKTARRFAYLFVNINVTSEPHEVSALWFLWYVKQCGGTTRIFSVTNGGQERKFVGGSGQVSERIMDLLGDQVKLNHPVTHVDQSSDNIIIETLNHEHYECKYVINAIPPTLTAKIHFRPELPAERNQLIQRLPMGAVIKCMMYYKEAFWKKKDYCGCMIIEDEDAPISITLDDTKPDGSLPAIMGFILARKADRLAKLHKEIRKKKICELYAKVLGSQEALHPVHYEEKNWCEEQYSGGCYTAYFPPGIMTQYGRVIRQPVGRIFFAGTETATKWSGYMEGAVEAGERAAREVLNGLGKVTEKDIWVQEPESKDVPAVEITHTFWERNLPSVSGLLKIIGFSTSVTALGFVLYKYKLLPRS

[8] = biological target: Tryptophan 2,3-dioxygenase (Mus musculus, UniProt P48776); assay: Inhibition of mouse TDO expressed in mouse P815B cells assessed as inhibition of tryptophan catabolism by measuring kynurenine production after 8 hrs by HPLC analysis; type: cell-based
Chain of Tryptophan 2,3-dioxygenase (P48776 whole entry): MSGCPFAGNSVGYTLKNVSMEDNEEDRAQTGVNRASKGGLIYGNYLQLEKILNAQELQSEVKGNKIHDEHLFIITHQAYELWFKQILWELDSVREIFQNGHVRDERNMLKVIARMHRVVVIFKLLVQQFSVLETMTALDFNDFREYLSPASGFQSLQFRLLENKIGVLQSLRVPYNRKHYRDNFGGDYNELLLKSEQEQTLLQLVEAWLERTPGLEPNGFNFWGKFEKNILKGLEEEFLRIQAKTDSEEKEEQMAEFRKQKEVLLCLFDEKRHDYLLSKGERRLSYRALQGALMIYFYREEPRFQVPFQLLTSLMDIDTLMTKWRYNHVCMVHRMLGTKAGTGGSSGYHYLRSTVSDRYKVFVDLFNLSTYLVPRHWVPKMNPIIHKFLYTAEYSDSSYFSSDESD

Fc1ccc2c(/C=C/c3nnn[nH]3)c[nH]c2c1
remaining at 1.5 h [1]: 93.3% | CC50 [2]: > 400000 nM | Activity [3]: Non-toxic | concentration at 168 h [4]: 60 µM | solubility [5]: > 300 µM | inhibition at 10 µM [6]: < 10% | inhibition at 10 µM [7]: < 10% | IC50 [8]: 2000 nM
